Laboratory results: ChEMBL document CHEMBL1130253 (J Med Chem, 1997)

What was measured:
[1] = molecular target: Human immunodeficiency virus type 1 protease (Human immunodeficiency virus 1, UniProt Q72874); assay: Inhibitory activity against HIV-1 protease
CCRF-CEM = assay: Concentration required to inhibit against HIV strain IIIB in CEM cell; assay type: functional; settings: Homo sapiens, read-out: ED50 (the source's name)
[2] = The maximum plasma concentration (30 mg/kg) administered orally in dog; assay type: ADME, organism-based, Canis lupus familiaris; set-up: dose 30 mg/kg, route oral; settings: po
Procedure, shortened: (§1)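 Male Sprague-Dawley rats (n = 3), beagle dogs (1M/1F), female cynomolgus monkeys and marmosets (1M/1F). Dosed 12.5–25 mg/kg iv or 25–50 mg/kg oral in 5% dextrose, or propylene glycol:water 50:50 for marmosets. Fasted groups fasted overnight. Venous blood sampled predose to 48 h. Plasma stored at -20 °C, extracted and assayed by HPLC-UV. Mean (SD) reported for rats.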

[3] = The maximum time for retention (12.5 mg/kg) administered intravenously in marmoset; assay type: ADME, organism-based; settings: callithrix, in vivo, iv; procedure, shortened: as §1
[4] = Oral bioavailability (50 mg/kg) in rat; assay type: ADME, organism-based; settings: in vivo; procedure, shortened: as §1
[5] = The maximum plasma concentration (50 mg/kg) administered orally in rat; assay type: ADME, organism-based; set-up: dose 50 mg/kg, route oral; settings: po; procedure, shortened: as §1
[6] = The maximum time for retention (50 mg/kg) administered orally in fasted rat; assay type: ADME, organism-based; settings: in vivo, po
Procedure, shortened: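 Male Sprague-Dawley rats (n = 3) were fasted overnight, then given a single oral dose (25-50 mg/kg range) in 5% dextrose. Jugular, femoral or cephalic blood was sampled predose and up to 48 h. Plasma was separated at once, held at -20 °C, extracted and quantified by HPLC with UV detection. Values are the mean of three rats.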

[7] = Elimination rate constant of the compound(30 mg/kg) administered orally in dog; assay type: ADME, organism-based, Canis lupus familiaris; settings: in vivo, po, read-out: T1/2 el (converted); procedure, shortened: as §1
[8] = Elimination rate constant of the compound(25 mg/kg) administered intravenously in rat; assay type: ADME, organism-based; settings: in vivo, iv, read-out: T1/2 el (converted); procedure, shortened: as §1
[9] = The maximum time for retention (12.5 mg/kg) administered intravenously in monkey; assay type: ADME, organism-based; settings: simiiformes, in vivo, iv; procedure, shortened: as §1
[10] = The maximum plasma concentration (200 mg/kg) administered orally in human; assay type: ADME, organism-based; set-up: route oral; settings: po
Procedure, shortened: (§2)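 Healthy human volunteers given single oral doses of 100–800 mg with food. Plasma PK parameters reported as mean ± SD of four subjects per dose. Tmax reported as median.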

[11] = The area under curve (15 mg/kg) administered intravenously in dog; assay type: ADME, organism-based, Canis lupus familiaris; settings: in vivo, iv; procedure, shortened: as §1
[12] = The maximum time for retention (400 mg) administered orally in human; settings: in vivo, po
[13] = The maximum time for retention (30 mg/kg) administered orally in dog; assay type: ADME, organism-based, Canis lupus familiaris; settings: in vivo, po
Procedure, shortened: (§3)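 Plasma pharmacokinetics in male Sprague-Dawley rats (n = 3), beagle dogs (1 male, 1 female), female cynomolgus monkeys (2) and marmosets (1 male, 1 female). Single iv (12.5-25 mg/kg) or oral (25-50 mg/kg) dose. Vehicle was 5% dextrose for rat, dog and monkey, and propylene glycol:water (50:50) for marmoset. Venous blood was drawn predose and up to 48 h. Plasma was stored at -20 °C, extracted and assayed by HPLC-UV. Values are means.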

[14] = Elimination rate constant of the compound(800 mg/kg) administered orally in human; assay type: ADME, organism-based; settings: in vivo, po; procedure, shortened: as §2
[15] = The area under curve (12.5 mg/kg) administered intravenously in monkey; assay type: ADME, organism-based; settings: simiiformes, in vivo, iv; procedure, shortened: as §1
[16] = The area under curve (25 mg/kg) administered orally in marmoset; assay type: ADME, organism-based; settings: callithrix, in vivo, po; procedure, shortened: as §1
[17] = The area under curve (100 mg/kg) administered orally in humans; assay type: ADME, organism-based; settings: human, in vivo, po; procedure, shortened: as §2
[18] = The area under curve (400 mg/kg) administered orally in humans; assay type: ADME, organism-based; settings: human, in vivo, po; procedure, shortened: as §2
[19] = Oral bioavailability (30 mg/kg) in dog; assay type: ADME, organism-based, Canis lupus familiaris; settings: in vivo; procedure, shortened: as §1
[20] = Elimination rate constant of the compound(200 mg/kg) administered orally in human; assay type: ADME, organism-based; settings: in vivo, po, read-out: T1/2 el (converted); procedure, shortened: as §2
[21] = Elimination rate constant of the compound(25 mg/kg) administered orally in marmoset; assay type: ADME, organism-based; settings: callithrix, in vivo, po, read-out: T1/2 el (converted); procedure, shortened: as §1
[22] = Oral bioavailability (50 mg/kg) in fasted rat; assay type: ADME, organism-based; settings: in vivo; procedure, shortened: as §1
[23] = The maximum plasma concentration (50 mg/kg) administered orally in fasted rat; assay type: ADME, organism-based; set-up: dose 50 mg/kg, route oral; settings: po; procedure, shortened: as §1
[24] = The maximum time for retention (25 mg/kg) administered orally in marmoset; assay type: ADME, organism-based; settings: callithrix, in vivo, po; procedure, shortened: as §3
[25] = The maximum time for retention (25 mg/kg) administered intravenously in rat; assay type: ADME, organism-based; settings: in vivo, iv; procedure, shortened: as §3
[26] = Elimination rate constant of the compound(12.5 mg/kg) administered intravenously in marmoset; assay type: ADME, organism-based; settings: callithrix, in vivo, iv, read-out: T1/2 el (converted); procedure, shortened: as §1
[27] = Elimination rate constant of the compound(50 mg/kg) administered orally in fasted rat; assay type: ADME, organism-based; settings: in vivo, po, read-out: T1/2 el (converted); procedure, shortened: as §1
[28] = The maximum plasma concentration (100 mg/kg) administered orally in human; assay type: ADME, organism-based; set-up: route oral; settings: po; procedure, shortened: as §2
[29] = The maximum plasma concentration (25 mg/kg) administered orally in monkey; assay type: ADME, organism-based; set-up: dose 25 mg/kg, route oral; settings: simiiformes, po; procedure, shortened: as §1
[30] = The maximum plasma concentration (25 mg/kg) administered orally in marmoset; assay type: ADME, organism-based; set-up: dose 25 mg/kg, route oral; settings: callithrix, po; procedure, shortened: as §1
[31] = Oral bioavailability (25 mg/kg) in marmoset; assay type: ADME, organism-based; settings: primates, in vivo; procedure, shortened: as §1
[32] = The maximum time for retention (100 mg) administered orally in human; settings: in vivo, po
[33] = Elimination rate constant of the compound(100 mg) administered orally in human; settings: in vivo, po, read-out: T1/2 el (converted)
Homo sapiens [34] = assay: The maximum time for retention (800 mg) administered orally in human; settings: in vivo, po
Homo sapiens [35] = assay: The area under curve (800 mg/kg) administered orally in humans; assay type: ADME, organism-based; settings: in vivo, po; procedure, shortened: as §2
[36] = Elimination rate constant of the compound(15 mg/kg) administered intravenously in dog; assay type: ADME, organism-based, Canis lupus familiaris; settings: in vivo, iv, read-out: T1/2 el (converted); procedure, shortened: as §1
[37] = The area under curve (50 mg/kg) administered orally in fasted rat; assay type: ADME, organism-based; settings: in vivo, po; procedure, shortened: as §1
[38] = The maximum time for retention (15 mg/kg) administered intravenously in dog; assay type: ADME, organism-based, Canis lupus familiaris; settings: in vivo, iv; procedure, shortened: as §1
[39] = The maximum plasma concentration (25 mg/kg) administered intravenously in rat; assay type: ADME, organism-based; set-up: dose 25 mg/kg, route intravenous; settings: iv; procedure, shortened: as §1
Homo sapiens [40] = assay: The maximum plasma concentration (800 mg/kg) administered orally in human; assay type: ADME, organism-based; set-up: route oral; settings: in vivo, po; procedure, shortened: as §2
[41] = The area under curve (30 mg/kg) administered orally in dog; assay type: ADME, organism-based, Canis lupus familiaris; settings: in vivo, po; procedure, shortened: as §1
[42] = The area under curve (25 mg/kg) administered intravenously in rat; assay type: ADME, organism-based; settings: in vivo, iv; procedure, shortened: as §1
[43] = The maximum plasma concentration (12.5 mg/kg) administered intravenously in monkey; assay type: ADME, organism-based; set-up: dose 12.5 mg/kg, route intravenous; settings: simiiformes, iv; procedure, shortened: as §1
[44] = The area under curve (25 mg/kg) administered orally in monkey; assay type: ADME, organism-based; settings: simiiformes, in vivo, po; procedure, shortened: as §1
[45] = The maximum time for retention (50 mg/kg) administered orally in rat; assay type: ADME, organism-based; settings: in vivo, po; procedure, shortened: as §3
[46] = The maximum time for retention (25 mg/kg) administered orally in monkey; assay type: ADME, organism-based; settings: simiiformes, in vivo, po; procedure, shortened: as §3
[47] = The maximum time for retention (200 mg) administered orally in human; settings: in vivo, po
[48] = The maximum plasma concentration (400 mg/kg) administered orally in human; assay type: ADME, organism-based; set-up: route oral; settings: po; procedure, shortened: as §2
[49] = The area under curve (50 mg/kg) administered orally in rat; assay type: ADME, organism-based; settings: in vivo, po; procedure, shortened: as §1
[50] = Elimination rate constant of the compound(25 mg/kg) administered orally in monkey; assay type: ADME, organism-based; settings: simiiformes, in vivo, po, read-out: T1/2 el (converted); procedure, shortened: as §1
[51] = Elimination rate constant of the compound(400 mg/kg) administered orally in human; assay type: ADME, organism-based; settings: in vivo, po, read-out: T1/2 el (converted); procedure, shortened: as §2
[52] = The area under curve (12.5 mg/kg) administered intravenously in marmoset; assay type: ADME, organism-based; settings: callithrix, in vivo, iv; procedure, shortened: as §1
[53] = The maximum plasma concentration (15 mg/kg) administered intravenously in dog; assay type: ADME, organism-based, Canis lupus familiaris; set-up: dose 15 mg/kg, route intravenous; settings: iv; procedure, shortened: as §1
[54] = Elimination rate constant of the compound(12.5 mg/kg) administered intravenously in rmonkey; assay type: ADME, organism-based; settings: simiiformes, in vivo, iv, read-out: T1/2 el (converted); procedure, shortened: as §1
[55] = Oral bioavailability (25 mg/kg) in monkey; assay type: ADME, organism-based; settings: primates, in vivo; procedure, shortened: as §1
[56] = The maximum plasma concentration (12.5 mg/kg) administered intravenously in marmoset; assay type: ADME, organism-based; set-up: dose 12.5 mg/kg, route intravenous; settings: callithrix, iv; procedure, shortened: as §1

Cc1c(O)cccc1C(=O)N[C@@H](CSc1ccc2ccccc2c1)[C@H](O)CN1C[C@H]2CCCC[C@H]2C[C@H]1C(=O)NC(C)(C)C
Ki [1]: 98 nM
EC50 (CCRF-CEM): 100 nM

CS(=O)(=O)O.Cc1c(O)cccc1C(=O)N[C@@H](CSc1ccccc1)[C@H](O)CN1C[C@H]2CCCC[C@H]2C[C@H]1C(=O)NC(C)(C)C [NELFINAVIR MESYLATE]
Cmax [2]: 1220 ng/mL
Tmax [3]: 4.8 min
bioavailability [4]: 43%
Cmax [5]: 1340 ng/mL
Tmax [6]: 1.39 h
half-life [7]: 7.72 h
half-life [8]: 1.26 h
Tmax [9]: 4.8 min
Cmax [10]: 439 ng/mL
AUC [11]: 11200 ng·h/mL
Tmax [12]: 4 h
Tmax [13]: 3 h
T1/2 el [14]: 3.37 h
AUC [15]: 10400 ng·h/mL
AUC [16]: 2890 ng·h/mL
AUC [17]: 1250 ng·h/mL
AUC [18]: 7560 ng·h/mL
bioavailability [19]: 35%
half-life [20]: 2.21 h
half-life [21]: 2.04 h
bioavailability [22]: 29%
Cmax [23]: 1470 ng/mL
Tmax [24]: 1 h
Tmax [25]: 3.6 min
half-life [26]: 1.23 h
half-life [27]: 1.07 h
Cmax [28]: 313 ng/mL
Cmax [29]: 1590 ng/mL
Cmax [30]: 840 ng/mL
bioavailability [31]: 10%
Tmax [32]: 3 h
half-life [33]: 1.72 h
T max (Homo sapiens [34]): 3.5 h
AUC (Homo sapiens [35]): 22200 ng·h/mL
half-life [36]: 1.18 h
AUC [37]: 4040 ng·h/mL
Tmax [38]: 4.8 min
Cmax [39]: 12700 ng/mL
Cmax (Homo sapiens [40]): 3163 ng/mL
AUC [41]: 13300 ng·h/mL
AUC [42]: 7010 ng·h/mL
Cmax [43]: 7990 ng/mL
AUC [44]: 6290 ng·h/mL
Tmax [45]: 2.82 h
Tmax [46]: 3 h
Tmax [47]: 3 h
Cmax [48]: 1580 ng/mL
AUC [49]: 6090 ng·h/mL
half-life [50]: 3 h
half-life [51]: 2.28 h
AUC [52]: 6630 ng·h/mL
Cmax [53]: 11900 ng/mL
half-life [54]: 1.47 h
bioavailability [55]: 9%
EC50 (CCRF-CEM): 14 nM
Cmax [56]: 5670 ng/mL
